Test results published in ChEMBL document CHEMBL4052599, “Combined in Vitro Cell-Based/in Silico Screening of Naturally Occurring Flavonoids and Phenolic Compounds as Potential Anti-Alzheimer Drugs” (J Nat Prod, 2017).

What was measured:
[1] = target: T1, Amyloid-beta precursor protein (Homo sapiens, UniProt P05067); test: Displacement of [3H]PIB from human amyloid beta (1 to 40) fibrils after 3 hrs by liquid scintillation counting
[2] = n-octanol-water partition coefficient, log P of the compound; assay type: physicochemical
[3] = system: Escherichia coli BL21(DE3); test: Inhibition of amyloid beta (1 to 42) aggregation in Escherichia coli competent cells BL21 (DE3) at 200 uM after overnight incubation by Thioflavin-S steady-state fluorescence assay
How it was run: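 Aβ42 (extra N-terminal Met) expressed from pET28a in E. coli BL21(DE3). Cells grown in M9 minimal medium with 50 μg/mL kanamycin and 25 μM Th-S (final), IPTG-induced or not, with compound at 200 μM final in DMSO, overnight at 37 °C, 1400 rpm. Th-S read at ex 440 nm, em 460–600 nm. Amyloid band = induced minus noninduced spectrum, normalized to OD600.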

[4] = target: T1, Amyloid-beta precursor protein; test: Inhibition of amyloid beta (1 to 42) (unknown origin) aggregation by Thioflavin-T fluorescence assay
[5] = Inhibition of amyloid beta (1 to 42) aggregation in vitro cell-free polymerization assay
[6] = target: T1, Amyloid-beta precursor protein; test: Inhibition of amyloid beta (1 to 42) (unknown origin) aggregation assessed as end-time for aggregation at 200 uM after 48 hrs by Thioflavin-T fluorescence assay
[7] = target: T1, Amyloid-beta precursor protein; test: Inhibition of amyloid beta (1 to 42) (unknown origin) aggregation at 200 uM after 48 hrs by Thioflavin-T fluorescence assay relative to control
[8] = target: T1, Amyloid-beta precursor protein; test: Inhibition of amyloid beta (1 to 42) (unknown origin) aggregation assessed as apparent elongation constant at 200 uM after 48 hrs by Thioflavin-T fluorescence assay
[9] = target: T1, Amyloid-beta precursor protein; test: Inhibition of recombinant amyloid beta (1 to 42) fibrils (unknown origin) by thioflavin-T fluorescence assay
[10] = target: T1, Amyloid-beta precursor protein; test: Inhibition of amyloid beta (1 to 42) (unknown origin) aggregation assessed as half life for aggregation at 200 uM by Thioflavin-S fluorescence assay
[11] = target: T1, Amyloid-beta precursor protein; test: Inhibition of amyloid beta (1 to 42) (unknown origin) aggregation assessed as lag time at 200 uM in Escherichia coli BL21 (DE3) cells by Thioflavin-S staining time-course kinetics (reference value: 64.4 mins)
[12] = n-octanol/water, read-out: logP

T1 sequence (P05067 whole entry): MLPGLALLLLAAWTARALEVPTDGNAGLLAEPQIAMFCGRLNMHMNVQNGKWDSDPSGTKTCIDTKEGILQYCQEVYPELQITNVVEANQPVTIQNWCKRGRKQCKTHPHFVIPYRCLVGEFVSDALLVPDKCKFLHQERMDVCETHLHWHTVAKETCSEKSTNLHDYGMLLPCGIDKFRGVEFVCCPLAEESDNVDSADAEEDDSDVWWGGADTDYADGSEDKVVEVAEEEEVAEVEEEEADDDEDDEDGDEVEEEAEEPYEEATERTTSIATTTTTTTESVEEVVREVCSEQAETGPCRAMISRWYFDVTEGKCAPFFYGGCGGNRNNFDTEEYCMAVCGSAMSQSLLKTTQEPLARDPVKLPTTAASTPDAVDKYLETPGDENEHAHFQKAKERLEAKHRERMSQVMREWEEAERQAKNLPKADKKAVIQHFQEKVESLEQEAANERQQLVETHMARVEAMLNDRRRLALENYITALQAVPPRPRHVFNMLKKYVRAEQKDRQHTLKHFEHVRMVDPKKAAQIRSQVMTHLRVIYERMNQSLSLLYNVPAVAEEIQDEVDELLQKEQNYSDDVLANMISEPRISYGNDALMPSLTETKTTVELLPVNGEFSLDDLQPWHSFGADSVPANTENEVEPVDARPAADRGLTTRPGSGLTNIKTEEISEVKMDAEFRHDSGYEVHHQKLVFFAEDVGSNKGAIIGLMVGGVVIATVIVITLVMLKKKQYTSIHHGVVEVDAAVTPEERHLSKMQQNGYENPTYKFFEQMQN

SMILES: CNc1ccc(-c2nc3ccc(O)cc3s2)cn1
- Kd [1]: 0.0084 µM
- logP [2, 12]: 2.7

SMILES: COc1cc(/C=C/C(=O)CC(=O)/C=C/c2ccc(O)c(OC)c2)ccc1O
- inhibition [3]: 37.8%

SMILES: COc1ccc2[nH]cc(CCNC(C)=O)c2c1
- inhibition [3]: 7.5%

SMILES: COc1cccc(C=O)c1O
- inhibition [3]: 18.5%

SMILES: O=C(/C=C/c1ccc(O)c(O)c1)O[C@H](Cc1ccc(O)c(O)c1)C(=O)O
- inhibition [3]: 5.5%

SMILES: O=C1c2c(O)cc(O)cc2O[C@H](c2cc(O)c(O)c(O)c2)[C@H]1O [AMPELOPSIN]
- IC50 [4]: 12.8 to 25.3 µM
- IC50 [5]: 25.3 µM

SMILES: O=c1cc(-c2ccc(O)cc2)oc2cc(O)cc(O)c12 [APIGENIN]
- TIME [6]: 8.85 h
- inhibition [3]: 77.3%
- inhibition [7]: 52.7%
- IC50 [4]: 176 µM
- Ke(app) [8]: 61.6 M⁻¹ s⁻¹
- logP [2, 12]: 2.2
- IC50 [9]: 23 to 39 µM
- T1/2 [10]: 5.1 h
- Tlag [11]: 81.3 min

SMILES: O=c1c(O)c(-c2ccccc2O)oc2cc(O)cc(O)c12 [DATISCETIN]
- IC50 [5]: 55.4 µM

SMILES: O=c1c(O)c(-c2ccccc2)oc2cc(O)cc(O)c12 [GALANGIN]
- IC50 [5]: > 500 µM

SMILES: O=c1c(O)c(-c2ccc(O)cc2)oc2cc(O)cc(O)c12 [KAEMPFEROL]
- IC50 [5]: 75.1 µM

SMILES: O=c1c(O)c(-c2ccc(O)cc2O)oc2cc(O)cc(O)c12 [MORIN]
- IC50 [5]: 30.3 µM

SMILES: O=c1c(O)c(-c2ccc(O)c(O)c2)oc2cc(O)cc(O)c12 [QUERCETIN]
- inhibition [3]: 81.3%
- inhibition [7]: 75.4%
- IC50 [4]: 125 µM
- logP ([2]; octanol/water): 2.7
- IC50 [5]: 15.3 µM
- Tlag [11]: 82.7 min
